Measured values: ChEMBL document CHEMBL3272005 (J Med Chem, 1978)

Assays:
[1] = Drug level in ventricular arrthymia patient urine treated with lidocaine at 1.4 mg/min, iv administered for 36 hrs measured after 30 hrs measured after 30 hrs; assay type: ADME, organism-based; conditions: human, in vivo
How it was run: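 Aliquots were analysed immediately after collection by CIMS stable isotope dilution with deuterated analogues as internal standards. Analysis was run before and after TiCl3 reduction of the urine.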

[2] = Drug level in po dosed human urine treated with lidocaine; assay type: ADME, organism-based; conditions: in vivo
How it was run: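 Analysed by chemical-ionization MS stable isotope dilution, with deuterated N-hydroxy analogues as internal standards. Samples were measured before and after TiCl3 reduction. Released 2,6-dimethylaniline was followed by m/e 122/124 ratios and by GC-CIMS selected ion monitoring. Values are given as % of dose.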

Salmonella typhimurium [3] = assay: Genotoxicity in Salmonella typhimurium TA-1538 after 2 days by Ames test relative to control; assay type: toxicity, organism-based; conditions: salmonella enterica subsp. enterica serovar typhimurium, 48 h
How it was run: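 Compounds were tested at 1, 10, 100 and 500 μg, added in Me2SO to top agar. His+ revertant colonies were counted after 2 days at 37 °C and compared with Me2SO-only plates.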

Salmonella typhimurium [4] = assay: Genotoxicity in Salmonella typhimurium TA-1538 after 2 days by Ames test in presence of C57BL/6J mouse liver S9 fraction relative to control; assay type: toxicity, organism-based; conditions: salmonella enterica subsp. enterica serovar typhimurium, s9, 48 h
Mus musculus = organism: Mus musculus; assay: Carcinogenic activity in Swiss albino mouse; assay type: toxicity, organism-based; conditions: in vivo
[5] = Plasma concentration in ventricular arrthymia patient at 1.4 mg/min, iv administered for 36 hrs measured after 30 hrs; assay type: ADME, organism-based; conditions: human

Drug excretion [1]	Drug excretion [2]	concentration at 30 h [5] [ng/mL]	Compound	Activity (Salmonella typhimurium [3])	Activity (Salmonella typhimurium [4])	Activity (Mus musculus)
metabolite_detected	metabolite_detected	–	[2H]C([2H])(NCC)C(=O)Nc1c(C)cccc1C	–	–	–
–	–	–	CCNCC(=O)N(O)c1c(C)cccc1C	Non-toxic	Non-toxic	Non-toxic
–	–	–	CCN(CC)CC(=O)N(O)c1c(C)cccc1C	Non-toxic	Non-toxic	Non-toxic
metabolite_detected	metabolite_detected	3100	CCN(CC)CC(=O)Nc1c(C)cccc1C [LIDOCAINE]	–	–	–
–	–	–	[2H]C([2H])(C)N(CC(=O)N(O)c1c(C)cccc1C)C([2H])([2H])C	–	–	Non-toxic
–	–	–	Cc1cccc(C)c1N	Non-toxic	Non-toxic	–
–	–	–	[2H]C([2H])([2H])CNCC(=O)N(O)c1c(C)cccc1C	–	–	Non-toxic
metabolite_detected	metabolite_detected	–	Cc1cccc(C)c1NO	Non-toxic	Non-toxic	Non-toxic
metabolite_detected	metabolite_detected	680	CCNCC(=O)Nc1c(C)cccc1C	Non-toxic	Non-toxic	–
–	–	–	Cc1cccc(C)c1N(O)C(=O)CCl	–	–	Non-toxic
metabolite_detected	metabolite_detected	–	[2H]C([2H])(C)N(CC)CC(=O)Nc1c(C)cccc1C	–	–	–
